Test results reported in ChEMBL document CHEMBL1124636, “3,4-Dihydro-2H-1-benzopyran-2-carboxylic acids and related compounds as leukotriene antagonists” (J Med Chem, 1989).
Activity calls are given as the source filed them. The rule behind the calls is not given here.

Key:
Cavia porcellus [1] = assay: Duration of action of leukotriene D4 as time for inhibition to decrease to 40%, compound was administered at a concentration 1%, for 5 min by aerosol; format: functional
Outline: (§1)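 Aerosol guinea pig bronchoconstriction with LTD4 challenge; drug given as 1% nebulized solution for 5 min. Duration taken as time for inhibition to fall to 40%.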

Cavia porcellus [2] = species: Cavia porcellus; assay: Activity against histamine induced bronchoconstriction in guinea pig, no significant inhibition at concentration of 1% by aerosol; NA means inactive; format: functional, organism-based
Cavia porcellus [3] = assay: Time taken for inhibition of antigen induced bronchoconstriction in guinea pig to decrease to 40%, compound was administered at a concentration of 1%, for 5 min by aerosol; format: functional
Outline: (§2)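 Aerosol guinea pig bronchoconstriction with antigen challenge; drug given as 1% nebulized solution for 5 min. Duration taken as time for inhibition to fall to 40%.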

Cavia porcellus [4] = assay: Inhibition of leukotriene D4 induced bronchoconstriction in anesthetized guinea pigs after intravenous administration; format: functional; settings: read-out: ID50 (the source's name)
Outline: (§3)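 Male Hartley guinea pigs, 400–600 g, urethane 2 g/kg ip, jugular cannula, propranolol 0.1 mg/kg iv 5 min before challenge, succinylcholine 1.2 mg/kg iv, ventilated. Vehicle or drug iv 30 s before LTD4 25 µg/kg iv; tracheal pressure change.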

Cavia porcellus [5] = species: Cavia porcellus; assay: Inhibitory activity to inhibit antigen induced bronchoconstriction in guinea pig; format: functional
Cavia porcellus [6] = assay: In vivo guinea pig bronchoconstriction against leukotriene D4 when administered a compound dose (mg/kg) intravenously; format: functional; settings: Lung, iv, read-out: ID50 (the source's name); outline: as §3
Cavia porcellus [7] = species: Cavia porcellus; assay: In vitro activity to inhibit leukotriene D4 induced contraction of guinea pig trachea; format: functional; settings: read-out: pA2 (converted)
Outline: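 Guinea pig tracheal smooth muscle contracted by LTD4; pA2 and Schild slope reported.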

[8] = biological target: T1, Cysteinyl leukotriene receptor 1 (Cavia porcellus) (UniProt Q2NNR5); assay: Inhibitory activity of compound to block binding of [3H]leukotriene D4 to Cysteinyl L-Cysteinyl leukotriene D4 receptor sites in homogenized guinea pig lung at 10 uM
T1 sequence (whole entry): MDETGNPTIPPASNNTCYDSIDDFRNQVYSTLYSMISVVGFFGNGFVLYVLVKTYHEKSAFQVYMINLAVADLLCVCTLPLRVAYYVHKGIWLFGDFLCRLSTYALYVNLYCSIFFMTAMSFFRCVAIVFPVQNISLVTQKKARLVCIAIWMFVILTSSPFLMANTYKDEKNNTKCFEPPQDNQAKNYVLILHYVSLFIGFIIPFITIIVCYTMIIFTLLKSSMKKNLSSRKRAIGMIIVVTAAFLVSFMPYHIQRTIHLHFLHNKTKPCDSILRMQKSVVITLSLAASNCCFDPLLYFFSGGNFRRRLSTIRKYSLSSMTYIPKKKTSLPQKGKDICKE
Outline: (§4)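 Lung from male Hartley guinea pigs (400–500 g), homogenized in sucrose/Tris pH 7.5 with protease inhibitors; 30000g membrane pellet in 10 mM PIPES pH 7.5, 50 mM NaCl. Binding: Tyrode, 0.1% BSA, 1 mM glycine, 1 mM cysteine, 3.5 nM [3H]LTD4, 100–200 µg protein, 20 °C, 30 min; glass-fiber filtration. Nonspecific with 10^-6 M LTD4. Triplicate screen at 10 µM; IC50 by linear regression.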

Cavia porcellus [9] = assay: (§5) Inhibition of leukotriene D4 induced bronchoconstriction in anesthetized guinea pigs after aerosol administration as 1% solution; format: functional
Outline: (§6)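 Guinea pigs given propranolol 0.1 mg/kg iv 5 min before 5-min ultrasonic nebulizer exposure to aqueous, NaOH-neutralized drug (% w/v) or distilled water, breathing spontaneously. LTD4 50 µg/kg iv 30 s after exposure; tracheal pressure change.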

Cavia porcellus [10] = assay: (§7) Duration of action of leukotriene E4 as time for inhibition to decrease to 40%, compound administered at a concentration of 1%,for 5 min by aerosol; format: functional
Outline: (§8)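 Aerosol guinea pig bronchoconstriction with LTE4 challenge; drug given as 1% nebulized solution for 5 min. Duration taken as time for inhibition to fall to 40%.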

Cavia porcellus [11] = assay: Activity against platelet activating factor in guinea pig, no significant inhibition when compound dose (10 mg/kg) given intravenously; NA means inactive; format: functional, organism-based
Cavia porcellus [12] = species: Cavia porcellus; assay: Activity against platelet activating factor in guinea pig, no significant inhibition at concentration of 1% by aerosol; NA means inactive; format: functional, organism-based
Cavia porcellus [13] = assay: as §5; format: functional, organism-based; outline: as §6
[14] = biological target: Dual specificity calcium/calmodulin-dependent 3',5'-cyclic nucleotide phosphodiesterase 1A (Bos taurus, UniProt P14100); assay: Inhibition of bovine heart Phosphodiesterase 1A
Sequence of Dual specificity calcium/calmodulin-dependent 3',5'-cyclic nucleotide phosphodiesterase 1A (P14100 whole entry): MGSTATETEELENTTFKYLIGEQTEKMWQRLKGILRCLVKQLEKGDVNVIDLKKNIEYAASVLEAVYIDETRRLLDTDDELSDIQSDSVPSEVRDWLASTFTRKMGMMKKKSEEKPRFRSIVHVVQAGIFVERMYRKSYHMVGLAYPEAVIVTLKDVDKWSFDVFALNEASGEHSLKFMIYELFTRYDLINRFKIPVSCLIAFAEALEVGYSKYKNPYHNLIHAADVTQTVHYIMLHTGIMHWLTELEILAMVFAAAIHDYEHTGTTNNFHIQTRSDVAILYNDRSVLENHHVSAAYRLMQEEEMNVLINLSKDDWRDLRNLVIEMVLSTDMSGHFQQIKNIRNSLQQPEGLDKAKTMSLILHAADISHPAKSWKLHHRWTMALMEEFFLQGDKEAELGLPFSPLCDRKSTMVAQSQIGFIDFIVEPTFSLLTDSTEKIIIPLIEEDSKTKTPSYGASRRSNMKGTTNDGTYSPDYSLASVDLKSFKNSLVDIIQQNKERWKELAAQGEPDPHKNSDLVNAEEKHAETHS

Cavia porcellus [15] = assay: (§9) Duration of action of leukotriene E4 as time for inhibition to decrease to 40%, compound was administered at a dose of 10 mg/kg; format: functional
Outline: (§10)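 Intravenous guinea pig bronchoconstriction with LTE4 challenge; drug 10 mg/kg iv. Duration taken as time for inhibition to fall to 40%.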

Cavia porcellus [16] = assay: Activity against histamine induced bronchoconstriction in guinea pig, no significant inhibition when compound dose (10 mg/kg) given intravenously; NA means inactive; format: functional, organism-based
[17] = Inhibitory activity to inhibit Inophore-induced arachidonic acid metabolism (inhibition of PGE-2 formation) in rat; format: functional
Outline: (§11)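 Rat peritoneal macrophages adhered 90 min at 37 °C, labeled with [14C]arachidonic acid 90 min, washed. Compound 30 min at 37 °C, then A23187 0.5 µM for 20 min. LTB4 and PGE2 in medium by radioimmunoassay.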

Cavia porcellus [18] = assay: In vivo guinea pig bronchoconstriction against leukotriene E4 when administered a compound dose(mg/kg) intravenously; format: functional; settings: Lung, iv, read-out: ID50 (the source's name)
Cavia porcellus [19] = assay: In vivo guinea pig bronchoconstriction against leukotriene C4 when administered a compound dose (mg/kg) intravenously; format: functional; settings: Lung, iv, read-out: ID50 (the source's name)
[20] = biological target: T2, Cysteinyl leukotriene receptor 1 (Cavia porcellus, UniProt Q2NNR5); assay: Inhibitory activity of compound to block binding of [3H]leukotriene D4 to Cysteinyl leukotriene D4 receptor sites in homogenized guinea pig lung; outline: as §4
T2 sequence (Q2NNR5 whole entry): T1 sequence (whole entry)

Cavia porcellus [21] = assay: (§12) Duration of action of leukotriene D4 as time for inhibition to decrease to 40%, compound was administered at a dose of 10 mg/kg; format: functional
Outline: (§13)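 Intravenous guinea pig bronchoconstriction with LTD4 challenge; drug 10 mg/kg iv. Duration taken as time for inhibition to fall to 40%.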

Cavia porcellus [22] = species: Cavia porcellus; assay: In vitro activity to inhibit SRS-A induced contraction of guinea pig ileum
Cavia porcellus [23] = assay: Inhibition of leukotriene D4 induced bronchoconstriction in anesthetized guinea pigs after intravenous administration at a dose of 10 mg/kg; format: functional; outline: as §3
Rattus norvegicus [24] = species: Rattus norvegicus; assay: Inhibitory activity to inhibit Inophore-induced arachidonic acid metabolism (inhibition of LTB4 formation) in rat; format: functional, organism-based; outline: as §11
[25] = tested on: Cysteinyl leukotriene receptor (Cavia porcellus); assay: Inhibitory activity to block binding of [3H]leukotriene D4 to LTD4 receptor sites in homogenized guinea pig lung at 10 uM
Cavia porcellus [26] = assay: Inhibition of leukotriene E4 induced bronchoconstriction in anesthetized guinea pigs after aerosol administration as 1% solution; format: functional
Cavia porcellus [27] = assay: Inhibition of leukotriene E4 induced bronchoconstriction in anesthetized guinea pigs after intravenous administration at a dose of 10 mg/kg; format: functional
[28] = biological target: T2, Cysteinyl leukotriene receptor 1; assay: In vitro activity to inhibit binding of [3H]- leukotriene D4 to receptor sites in guinea pig lung membrane; format: cell membranes; outline: as §4
Cavia porcellus [29] = species: Cavia porcellus; assay: In vitro activity to inhibit SRS-A induced contraction of guinea pig ileum; remark: listed apart in the source
Cavia porcellus [30] = assay: Activity against histamine induced bronchoconstriction in guinea pig (when administered at a concentration of 1%, by aerosol); Not active; format: functional, organism-based
Cavia porcellus [31] = assay: Activity against platelet activating factor in guinea pig, no significant inhibition when compound dose (10 mg/kg) given intravenously; Not active.; format: functional, organism-based
Cavia porcellus [32] = assay: Duration of action of leukotriene D4 as time for inhibition to decrease to 40%, when compound was administered at a concentration of 1%, for 5 min by aerosol; format: ADME, organism-based; settings: guinea pig, in vivo, inhaled_or_intranasal; outline: as §1
Cavia porcellus [33] = assay: Activity against platelet activating factor in guinea pig (when administered at a concentration of 1%, by aerosol); Not active; format: functional, organism-based
Cavia porcellus [34] = assay: In vivo guinea pig bronchoconstriction against leukotriene B4 (when administered at a concentration of 1%, by aerosol); Not active; settings: Lung
Cavia porcellus [35] = assay: as §12; format: ADME, organism-based; set-up: dose 10 mg/kg; settings: guinea pig, in vivo; outline: as §13
Cavia porcellus [36] = assay: as §7; format: ADME, organism-based; settings: guinea pig, in vivo, inhaled_or_intranasal; outline: as §8
Cavia porcellus [37] = assay: Time taken for inhibition of antigen induced bronchoconstriction in guinea pig to decrease to 40%, compound administered at a concentration of 1%, for 5 min by aerosol; format: organism-based; settings: in vivo, inhaled_or_intranasal; outline: as §2
Cavia porcellus [38] = assay: Inhibitory activity to inhibit arachidonic acid induced bronchoconstriction (when administered at a concentration of 1%, by aerosol); Not active; format: functional, organism-based
Cavia porcellus [39] = assay: In vivo guinea pig bronchoconstriction against leukotriene C4 when administered at a concentration of 1%, by aerosol; NS means no significant inhibition.; format: functional, organism-based; settings: Lung
Cavia porcellus [40] = assay: as §9; format: ADME, organism-based; set-up: dose 10 mg/kg; settings: guinea pig, in vivo; outline: as §10
Cavia porcellus [41] = assay: Activity against histamine induced bronchoconstriction in guinea pig, no significant inhibition when compound dose (10 mg/kg) given intravenously; Not active.; format: functional, organism-based
Cavia porcellus [42] = assay: Inhibition of leukotriene D4 induced bronchoconstriction in anesthetized guinea pigs after intravenous administration at a dose of 1 mg/kg; format: functional
Rattus norvegicus [43] = species: Rattus norvegicus; assay: Inhibitory activity to inhibit Inophore-induced arachidonic acid metabolism (inhibition of LTB4 formation) in rat; Inactive = no significant inhibition at a concentration of 100 uM; format: functional, organism-based; outline: as §11

CCCc1c(OCCCCCOc2cc3c(cc2C(C)=O)CCC(C(=O)O)O3)ccc(C(C)=O)c1O (stereo not drawn) [ABLUKAST]
Duration (Cavia porcellus [1]): 150 min | inhibition (Cavia porcellus [2]): inactive | Duration (Cavia porcellus [3]): 250 min | ED50 (Cavia porcellus [4]): 5 mg/kg | Inhibition (Cavia porcellus [5]): 0.027% | ED50 (Cavia porcellus [6]): 5 mg/kg | Kb (Cavia porcellus [7]): 0.251 µM | inhibition [8]: 70% | Inhibition (Cavia porcellus [9]): 89% | Duration (Cavia porcellus [10]): 90 min | inhibition (Cavia porcellus [11]): inactive | inhibition (Cavia porcellus [12]): inactive | IC50 (Cavia porcellus [13]): 0.007 % conc | IC50 [14]: 36 µM | Duration (Cavia porcellus [15]): 40 min | inhibition (Cavia porcellus [16]): inactive | IC50 [17]: 7 µM | ED50 (Cavia porcellus [18]): 1 mg/kg | ED50 (Cavia porcellus [19]): 3 mg/kg | IC50 [20]: 4 µM | Duration (Cavia porcellus [21]): 40 min | IC50 (Cavia porcellus [22]): 0.06 µM | inhibition in vivo at 10 mg/kg (Cavia porcellus [23]): 93% | IC50 (Rattus norvegicus [24]): 4 µM

CCCc1c(OCCCOc2c(C)c(C)c3c(c2C)CCC(C)(C(=O)O)O3)ccc(C(C)=O)c1O (stereo not drawn)
inhibition [25]: 88% | Inhibition (Cavia porcellus [26]): 53% | inhibition in vivo at 10 mg/kg (Cavia porcellus [27]): 99%

CCCc1c(OCCCCCOc2cc3c(cc2C(C)=O)CC[C@@H](C(=O)O)O3)ccc(C(C)=O)c1O
ED50 (Cavia porcellus [6]): 3 mg/kg | IC50 [28]: 5 µM | Kb (Cavia porcellus [7]): 0.631 µM | IC50 (Cavia porcellus [29]): 0.06 µM | ED50 (Cavia porcellus [19]): 4 mg/kg

CCCc1c(OCC(O)COc2ccc3c(=O)cc(C(=O)O)oc3c2CCC)ccc(C(C)=O)c1O (stereo not drawn) [FPL-55712]
ED50 (Cavia porcellus [4]): 2 mg/kg | inhibition (Cavia porcellus [30]): inactive | inhibition (Cavia porcellus [31]): inactive | Duration (Cavia porcellus [32]): 60 min | ED50 (Cavia porcellus [6]): 2 mg/kg | inhibition (Cavia porcellus [33]): inactive | inhibition (Cavia porcellus [34]): inactive | Duration (Cavia porcellus [35]): 6 min | Kb (Cavia porcellus [7]): 1 µM | Inhibition (Cavia porcellus [9]): 64% | Duration (Cavia porcellus [36]): 50 min | Duration (Cavia porcellus [37]): 270 min | IC50 (Cavia porcellus [13]): 0.5 % conc | IC50 [14]: 40 µM | inhibition (Cavia porcellus [38]): inactive | inhibition (Cavia porcellus [39]): inactive | ED50 (Cavia porcellus [18]): 1 mg/kg | ED50 (Cavia porcellus [19]): 6 mg/kg | Duration (Cavia porcellus [40]): 6 min | inhibition (Cavia porcellus [41]): inactive | IC50 (Cavia porcellus [22]): 0.05 µM | inhibition in vivo at 10 mg/kg (Cavia porcellus [23]): 92%

CCCc1c(OCCCCCOc2cc3c(cc2C(C)=O)CCC(c2nnn[nH]2)O3)ccc(C(C)=O)c1O (stereo not drawn)
inhibition in vivo at 1 mg/kg (Cavia porcellus [42]): 0% | inhibition [25]: 60%

O=C(O)c1ccc(OCCn2ccnc2)cc1 [DAZOXIBEN]
IC50 [17]: 10 µM | IC50 (Rattus norvegicus [43]): Not Active
